According to ChEMBL document CHEMBL2375268, “Design, synthesis and antiproliferative properties of some new 5-substituted-2-iminobenzimidazole derivatives” (Eur J Med Chem, 2013):
pEC50, pIC50: −log10 of the molar value.

Tests used:
HepG2 = assay: Antiproliferative activity against human HepG2 cells after 24 hrs by MTS assay; type: functional, cell-based; conditions: HepG2, 24 h
In short: (§1)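 Compounds taken up in DMSO at 0.5 mg/ml stock, then diluted 1:10, 1:100, 1:1000 and 1:10 000. Cells exposed 24 h; cells in unmodified medium served as control. MTS added, 4 h at 37 °C in 5% CO2/95% air, absorbance read at 490 nm. Viability given as % of untreated control per concentration, mean of three independent assays. IC50 (cancer lines) or EC50 (Lep-3) derived from plotted curves.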

MDA-MB-231 = assay: Antiproliferative activity against human MDA-MB-231 cells after 24 hrs by MTS assay; type: functional, cell-based; conditions: MDA-MB-231, 24 h; in short: as §1
HT-29 = assay: Antiproliferative activity against human HT-29 cells after 24 hrs by MTS assay; type: functional, cell-based; conditions: HT-29, 24 h; in short: as §1
[1] = Antiproliferative activity against human LEP-3 cells after 24 hrs by MTS assay; type: cell-based; conditions: LEP-3, 24 h; in short: as §1
HeLa = assay: Antiproliferative activity against human HeLa cells after 24 hrs by MTS assay; type: functional, cell-based; in short: as §1

| Compound | pEC50 (HepG2) | pEC50 (MDA-MB-231) | pEC50 (HT-29) | pEC50 [1] | pEC50 (HeLa) | pIC50 (HT-29) | pIC50 (MDA-MB-231) | pIC50 (HepG2) | pIC50 (HeLa) |
| --- | --- | --- | --- | --- | --- | --- | --- | --- | --- |
| CCCCn1c(=N)n(CCCC)c2cc([N+](=O)[O-])ccc21 | 6.85 | 7.07 | 6.75 | 6.94 | 6.80 | – | – | – | – |
| N#CCCCCn1c(=N)n(CCCCC#N)c2cc(C(=O)c3ccccc3)ccc21 | 7.03 | 6.92 | 7.33 | 7.17 | 10.82 | – | – | – | – |
| CCOC(=O)Cn1c(=N)n(CC(=O)OCC)c2cc(C(=O)c3ccccc3)ccc21 | 7.15 | 9.55 | – | 7.14 | – | 9.19 | – | – | – |
| N=c1n(CC(=O)N/N=C/c2ccc3c(c2)OCO3)c2ccc(C(=O)c3ccccc3)cc2n1CC(=O)N/N=C/c1ccc2c(c1)OCO2 | 7.99 | – | – | 9.68 | 9.60 | 8.55 | 8.21 | – | – |
| N=c1n(CC(=O)N/N=C/c2ccc(F)cc2)c2ccc([N+](=O)[O-])cc2n1CC(=O)N/N=C/c1ccc(F)cc1 | – | 7.77 | 7.61 | 7.91 | – | – | – | 8.14 | 6.93 |
